Key:
Assay type in all cases: functional
Staphylococcus aureus [1] = test: Antibacterial activity against methicillin-resistant Staphylococcus aureus H 5996/08 after 48 hrs by microdilution broth method; conditions: H 5996/08, 48 h
Klebsiella pneumoniae [2] = test: Antibacterial activity against Klebsiella pneumoniae D 11750/08 after 48 hrs by microdilution broth method; conditions: D 11750/08, 48 h
Method in brief: (§1)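 Mueller-Hinton broth microdilution (modified M07-A07), pH 7.4 (±0.2). Compounds dissolved in DMSO, tested at final 500 to 0.49 µmol/L. Inoculum in sterile water matched to 0.5 McFarland. Incubated in the dark, humid atmosphere, 35 °C, read at 24 and 48 h visually and at 540 nm. MIC taken as ≥95% growth reduction (IC95) versus control.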

Mycobacterium kansasii [3] = test: Antimycobacterial activity against Mycobacterium kansasii 6509/96 after 7 days; conditions: 6509/96, 168 h
Method in brief: (§2)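 Šula's semisynthetic medium micromethod at 37 °C, read after 7, 14 and 21 days. The 1.0 McFarland suspension was diluted 10^-4. MIC determined. 6509/96 is a clinical isolate.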

Nakaseomyces glabratus [4] = test: Antifungal activity against Candida glabrata 20/I after 24 hrs by microdilution broth method
Method in brief: (§3)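 CLSI M27-A3 broth microdilution in RPMI 1640 with glutamine, buffered to pH 7.0 with MOPS; DMSO diluent. Yeast inoculum 5 × 10^3 ± 0.2 CFU/mL. Moulds grown on Sabouraud agar 3–10 days before spore harvest, final inoculum 0.5-5 × 10^4 CFU/mL, checked in a Bürker chamber. Incubated dark, humid, 35 °C, read at 24 and 48 h visually and at 540 nm. MIC taken as ≥80% (yeasts) or ≥50% (filamentous) growth reduction versus control.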

Pseudomonas aeruginosa [5] = test: Antibacterial activity against Pseudomonas aeruginosa CCM 1961 after 48 hrs by microdilution broth method; conditions: CCM 1961, 48 h; method in brief: as §1
Trichosporon asahii [6] = test: Antifungal activity against Trichosporon asahii 1188 after 24 hrs by microdilution broth method; conditions: Trichosporon asahii, 1188, 24 h; method in brief: as §3
Staphylococcus aureus [7] = test: Antibacterial activity against Staphylococcus aureus CCM 4516/08 after 24 hrs by microdilution broth method; conditions: CCM 4516/08, 24 h
Trichosporon asahii [8] = test: Antifungal activity against Trichosporon asahii 1188 after 48 hrs by microdilution broth method; conditions: Trichosporon asahii, 1188, 48 h; method in brief: as §3
Staphylococcus aureus [9] = test: Antibacterial activity against methicillin-resistant Staphylococcus aureus H 5996/08 after 24 hrs by microdilution broth method; conditions: H 5996/08, 24 h
Candida albicans [10] = test: Antifungal activity against Candida albicans ATCC 44859 after 24 hrs by microdilution broth method; conditions: ATCC 44859, 24 h; method in brief: as §3
Pichia kudriavzevii [11] = test: Antifungal activity against Candida krusei E28 after 24 hrs by microdilution broth method; conditions: E28, 24 h; method in brief: as §3
Mycobacterium avium [12] = test: Antimycobacterial activity against Mycobacterium avium 330/80 after 21 days; conditions: 330/80, 504 h
[13] = test system: Trichophyton mentagrophytes; test: Antifungal activity against Trichophyton mentagrophytes 445 after 24 hrs by microdilution broth method; conditions: Trichophyton mentagrophytes, 445, 24 h
[14] = test system: Staphylococcus epidermidis; test: Antibacterial activity against Staphylococcus epidermidis H 6966/08 after 24 hrs by microdilution broth method; conditions: H 6966/08, 24 h; method in brief: as §1
[15] = test system: Staphylococcus epidermidis; test: Antibacterial activity against Staphylococcus epidermidis H 6966/08 after 48 hrs by microdilution broth method; conditions: H 6966/08, 48 h; method in brief: as §1
Staphylococcus aureus [16] = test: Antibacterial activity against Staphylococcus aureus CCM 4516/08 after 48 hrs by microdilution broth method; conditions: CCM 4516/08, 48 h
Pichia kudriavzevii [17] = test: Antifungal activity against Candida krusei E28 after 48 hrs by microdilution broth method; conditions: E28, 48 h; method in brief: as §3
Mycobacterium kansasii [18] = test: Antimycobacterial activity against Mycobacterium kansasii 235/80 after 21 days; conditions: 235/80, 504 h; method in brief: as §2
Aspergillus fumigatus [19] = test: Antifungal activity against Aspergillus fumigatus 231 after 48 hrs by microdilution broth method; conditions: Aspergillus fumigatus, 231, 48 h; method in brief: as §3
Candida tropicalis [20] = test: Antifungal activity against Candida tropicalis 156 after 48 hrs by microdilution broth method; conditions: Candida tropicalis, 156, 48 h; method in brief: as §3
Pseudomonas aeruginosa [21] = test: Antibacterial activity against Pseudomonas aeruginosa CCM 1961 after 24 hrs by microdilution broth method; conditions: CCM 1961, 24 h; method in brief: as §1
Lichtheimia corymbifera [22] = test: Antifungal activity against Absidia corymbifera 272 after 24 hrs by microdilution broth method; conditions: Lichtheimia corymbifera, 272, 24 h; method in brief: as §3
Nakaseomyces glabratus [23] = test: Antifungal activity against Candida glabrata 20/I after 48 hrs by microdilution broth method; method in brief: as §3
Klebsiella pneumoniae [24] = test: Antibacterial activity against Klebsiella pneumoniae D 11750/08 after 24 hrs by microdilution broth method; conditions: D 11750/08, 24 h; method in brief: as §1
Enterococcus sp. [25] = test: Antibacterial activity against Enterococcus sp. J 14365/08 after 24 hrs by microdilution broth method; conditions: J 14365/08, 24 h; method in brief: as §1
Escherichia coli [26] = test: Antibacterial activity against Escherichia coli CCM4517 after 48 hrs by microdilution broth method; conditions: CCM4517, 48 h; method in brief: as §1
Candida albicans [27] = test: Antifungal activity against Candida albicans ATCC 44859 after 48 hrs by microdilution broth method; conditions: ATCC 44859, 48 h; method in brief: as §3
Candida tropicalis [28] = test: Antifungal activity against Candida tropicalis 156 after 24 hrs by microdilution broth method; conditions: Candida tropicalis, 156, 24 h; method in brief: as §3
Mycobacterium kansasii [29] = test: Antimycobacterial activity against Mycobacterium kansasii 235/80 after 14 days; conditions: 235/80, 336 h; method in brief: as §2
Escherichia coli [30] = test: Antibacterial activity against Escherichia coli CCM4517 after 24 hrs by microdilution broth method; conditions: CCM4517, 24 h; method in brief: as §1
Lichtheimia corymbifera [31] = test: Antifungal activity against Absidia corymbifera 272 after 48 hrs by microdilution broth method; conditions: Lichtheimia corymbifera, 272, 48 h; method in brief: as §3
[32] = test system: Trichophyton mentagrophytes; test: Antifungal activity against Trichophyton mentagrophytes 445 after 48 hrs by microdilution broth method; conditions: Trichophyton mentagrophytes, 445, 48 h
Enterococcus sp. [33] = test: Antibacterial activity against Enterococcus sp. J 14365/08 after 48 hrs by microdilution broth method; conditions: J 14365/08, 48 h; method in brief: as §1
Aspergillus fumigatus [34] = test: Antifungal activity against Aspergillus fumigatus 231 after 24 hrs by microdilution broth method; conditions: Aspergillus fumigatus, 231, 24 h; method in brief: as §3
Klebsiella pneumoniae [35] = test: Antibacterial activity against ESBL-positive Klebsiella pneumoniae J 14368/08 after 24 hrs by microdilution broth method; conditions: J 14368/08, 24 h; method in brief: as §1
Mycobacterium kansasii [36] = test: Antimycobacterial activity against Mycobacterium kansasii 235/80 after 7 days; conditions: 235/80, 168 h; method in brief: as §2
[37] = test system: Mycobacterium tuberculosis; test: Antimycobacterial activity against Mycobacterium tuberculosis H37Rv 331/88 after 21 days; conditions: H37Rv 331/88, 504 h
Mycobacterium kansasii [38] = test: Antimycobacterial activity against Mycobacterium kansasii 6509/96 after 21 days; conditions: 6509/96, 504 h; method in brief: as §2
Mycobacterium kansasii [39] = test: Antimycobacterial activity against Mycobacterium kansasii 6509/96 after 14 days; conditions: 6509/96, 336 h; method in brief: as §2
[40] = test system: Mycobacterium tuberculosis; test: Antimycobacterial activity against Mycobacterium tuberculosis H37Rv 331/88 after 14 days; conditions: H37Rv 331/88, 336 h
Mycobacterium avium [41] = test: Antimycobacterial activity against Mycobacterium avium 330/80 after 14 days; conditions: 330/80, 336 h
Klebsiella pneumoniae [42] = test: Antibacterial activity against ESBL-positive Klebsiella pneumoniae J 14368/08 after 48 hrs by microdilution broth method; conditions: J 14368/08, 48 h; method in brief: as §1

Measured: MIC

O=C(Nc1cccc(I)c1)c1ccc([N+](=O)[O-])cc1O
3.9 µM: Staphylococcus aureus [1] | Staphylococcus aureus [7] | Staphylococcus aureus [9] | Staphylococcus aureus [16]
> 500 µM: Klebsiella pneumoniae [2] | Nakaseomyces glabratus [4] | Pseudomonas aeruginosa [5] | Trichosporon asahii [6] | Trichosporon asahii [8] | Candida albicans [10] | Pichia kudriavzevii [11] | [13] | Pichia kudriavzevii [17] | Aspergillus fumigatus [19] | Candida tropicalis [20] | Pseudomonas aeruginosa [21] | Lichtheimia corymbifera [22] | Nakaseomyces glabratus [23] | Klebsiella pneumoniae [24] | Enterococcus sp. [25] | Escherichia coli [26] | Candida albicans [27] | Candida tropicalis [28] | Escherichia coli [30] | Lichtheimia corymbifera [31] | [32] | Enterococcus sp. [33] | Aspergillus fumigatus [34] | Klebsiella pneumoniae [35] | Klebsiella pneumoniae [42]
8 µM: Mycobacterium kansasii [36]
32 µM: Mycobacterium avium [41]
15.6 µM: [14] | [15]
62.5 µM: Mycobacterium avium [12]
16 µM: Mycobacterium kansasii [3] | Mycobacterium kansasii [18] | Mycobacterium kansasii [29] | [37] | Mycobacterium kansasii [38] | Mycobacterium kansasii [39] | [40]

O=C(Nc1cccc(Cl)c1)c1cc([N+](=O)[O-])ccc1O
32 µM: Mycobacterium kansasii [3] | Mycobacterium kansasii [29]
62.5 µM: Staphylococcus aureus [1] | Staphylococcus aureus [9] | [14] | [15] | Staphylococcus aureus [16] | Mycobacterium kansasii [18] | Mycobacterium kansasii [38] | Mycobacterium kansasii [39]
> 500 µM: Klebsiella pneumoniae [2] | Nakaseomyces glabratus [4] | Pseudomonas aeruginosa [5] | Trichosporon asahii [6] | Trichosporon asahii [8] | Candida albicans [10] | Pichia kudriavzevii [17] | Candida tropicalis [20] | Pseudomonas aeruginosa [21] | Lichtheimia corymbifera [22] | Nakaseomyces glabratus [23] | Klebsiella pneumoniae [24] | Escherichia coli [26] | Candida albicans [27] | Candida tropicalis [28] | Escherichia coli [30] | Lichtheimia corymbifera [31] | Enterococcus sp. [33] | Klebsiella pneumoniae [35] | Klebsiella pneumoniae [42]
250 µM: [13] | [32]
16 µM: Mycobacterium kansasii [36] | [37] | [40]
125 µM: Mycobacterium avium [12] | Mycobacterium avium [41]
500 µM: Pichia kudriavzevii [11] | Aspergillus fumigatus [19] | Enterococcus sp. [25] | Aspergillus fumigatus [34]
31.2 µM: Staphylococcus aureus [7]

OC(Cn1cncn1)(Cn1cncn1)c1ccc(F)cc1F [FLUCONAZOLE]
500 µM: Trichosporon asahii [8] | Nakaseomyces glabratus [23]
> 500 µM: Aspergillus fumigatus [19] | Candida tropicalis [20] | Lichtheimia corymbifera [22] | Candida tropicalis [28] | Lichtheimia corymbifera [31] | Aspergillus fumigatus [34]
0.24 µM: Candida albicans [10] | Candida albicans [27]
31.2 µM: Nakaseomyces glabratus [4]
7.81 µM: [13]
250 µM: Trichosporon asahii [6] | Pichia kudriavzevii [17]
125 µM: Pichia kudriavzevii [11] | [32]

Reference: ChEMBL document CHEMBL3627671, “Novel derivatives of nitro-substituted salicylic acids: Synthesis, antimicrobial activity and cytotoxicity” (Bioorg Med Chem, 2015)
